Data as given in ChEMBL document CHEMBL1134395, “Angular methoxy-substituted furo- and pyranoquinolinones as blockers of the voltage-gated potassium channel Kv1.3” (J Med Chem, 2001).
Several values for one entry are separate records, joined by “and”; a condition that tells them apart may be missing. Identical values can stand only once.

Legend:
[1] = biological target: Potassium voltage-gated channel subfamily A member 3 (Mus musculus) (UniProt P16390); assay: Blockade of peak steady-state K+ currents of Kv1.3 channels in mouse fibroblasts L929 at 25 uM; assay type: functional
Procedure, shortened: (§1)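 Whole-cell patch clamp at room temperature on L929 fibroblasts stably transfected with mKv1.3, grown in DMEM with 10% FCS and 300 µg/mL G418. Bath: 160 mM NaCl, 4.5 KCl, 2.0 CaCl2, 1.0 MgCl2, 5 HEPES, pH 7.4, with 5% DMSO. Pipette: 120 KF, 20 KCl, 10 HEPES, 10 EGTA, pH 7.2. Holding −80 mV, 200 ms pulses to 40 mV; peak steady-state current normalized to control bath; mean of ≥3 cells.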

[2] = test system: N1E-115; assay type: functional, Mus musculus; details: at 50 µM
[3] = test system: N1E-115; assay: Blockade of peak steady-state Na+ currents of neuroblastoma cells N1E-115 at 25 uM; assay type: functional, Mus musculus
Procedure, shortened: (§2)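 Same N1E-115 whole-cell recordings and solutions (holding −80 mV, room temperature, 5% DMSO). Peak Na+ current is taken at pulses to 0 mV and normalized to the current in control bathing medium. Reported as mean of at least three experiments.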

[4] = test system: N1E-115; assay type: functional, Mus musculus; details: at 50 µM; remark: listed apart in the source
[5] = biological target: Potassium voltage-gated channel subfamily A member 3 (Mus musculus) (UniProt P16390); details: at 50 µM
[6] = test system: N1E-115; assay: Blockade of peak steady-state K+ currents of neuroblastoma cells N1E-115 at 25 uM; assay type: functional, Mus musculus
Procedure, shortened: (§3)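 Whole-cell patch clamp at room temperature on N1E-115 neuroblastoma cells, grown in DMEM with 10% FCS. Bath: 125 mM NaCl, 5.5 KCl, 1.5 CaCl2, 2.0 MgCl2, 25 glucose, 5 HEPES, pH 7.4, with 5% DMSO. Pipette: 120 KF, 10 KCl, 10 NaCl, 10 HEPES, 10 EGTA, pH 7.2. Holding −80 mV, 100 ms pulses to 40 mV; peak steady-state K+ current normalized to control bath; mean of ≥3 cells.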

[7] = biological target: Potassium voltage-gated channel subfamily A member 3 (Mus musculus) (UniProt P16390); assay: Blockade of peak steady-state K+ currents of voltage-gated potassium channel subunit Kv1.3 expressed in mouse fibroblasts L929 at 50 uM; assay type: functional; procedure, shortened: as §1
[8] = test system: N1E-115; assay: Inhibition of N1E-115 cells Kv channels; assay type: functional, cell-based; details: Mus musculus
Procedure, shortened: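 Whole-cell patch clamp on N1E-115 cells. Holding −80 mV, steps to 40 mV; room temperature, bath with 5% DMSO. Peak K+ block is measured at several concentrations, and a modified Hill equation is fitted to give the half-blocking concentration, reported ± SEM.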

[9] = biological target: T1, Potassium voltage-gated channel subfamily A member 3 (Mus musculus, UniProt P16390); assay: Blockade of peak steady-state K+ currents of voltage-gated potassium channel subunit Kv1.3 in mouse fibroblasts L929 at 50 uM; assay type: functional; details: in the assay text read “at different concentrations” for “at 50 uM”; procedure, shortened: as §1
[10] = test system: N1E-115; assay: Blockade of peak steady-state Na+ currents of neuroblastoma cells N1E-115 at 100 uM; assay type: functional, Mus musculus; procedure, shortened: as §2
[11] = test system: N1E-115; assay: Blockade of peak steady-state Na+ currents of neuroblastoma cells N1E-115 at 50 uM; assay type: functional, Mus musculus; procedure, shortened: as §2
[12] = biological target: T1, Potassium voltage-gated channel subfamily A member 3; assay: Inhibition of voltage-gated potassium channel subunit Kv1.3 expressed in L929 cells; assay type: functional, cell-based
Procedure, shortened: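 Whole-cell patch clamp on mKv1.3-transfected L929 cells. Holding −80 mV, 200 ms steps to 40 mV; room temperature, bath with 5% DMSO. Peak K+ block is measured at several concentrations, and a modified Hill equation is fitted to give the half-blocking concentration, reported ± SEM.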

[13] = biological target: Potassium voltage-gated channel subfamily A member 3 (Mus musculus) (UniProt P16390); assay: Blockade of peak steady-state K+ currents of Kv1.3 channels in mice fibroblasts L929 at 25 uM; assay type: functional; procedure, shortened: as §1
[14] = biological target: Potassium voltage-gated channel subfamily A member 3 (Mus musculus) (UniProt P16390); assay: Blockade of peak steady-state K+ currents of Kv1.3 channels in mice fibroblasts L929 at 50 uM; assay type: functional; procedure, shortened: as §1
[15] = test system: N1E-115; assay: Blockade of peak steady-state K+ currents of neuroblastoma cells N1E-115 at 100 uM; assay type: functional, Mus musculus; procedure, shortened: as §3

Chain of Potassium voltage-gated channel subfamily A member 3 (Mus musculus) (P16390 whole entry): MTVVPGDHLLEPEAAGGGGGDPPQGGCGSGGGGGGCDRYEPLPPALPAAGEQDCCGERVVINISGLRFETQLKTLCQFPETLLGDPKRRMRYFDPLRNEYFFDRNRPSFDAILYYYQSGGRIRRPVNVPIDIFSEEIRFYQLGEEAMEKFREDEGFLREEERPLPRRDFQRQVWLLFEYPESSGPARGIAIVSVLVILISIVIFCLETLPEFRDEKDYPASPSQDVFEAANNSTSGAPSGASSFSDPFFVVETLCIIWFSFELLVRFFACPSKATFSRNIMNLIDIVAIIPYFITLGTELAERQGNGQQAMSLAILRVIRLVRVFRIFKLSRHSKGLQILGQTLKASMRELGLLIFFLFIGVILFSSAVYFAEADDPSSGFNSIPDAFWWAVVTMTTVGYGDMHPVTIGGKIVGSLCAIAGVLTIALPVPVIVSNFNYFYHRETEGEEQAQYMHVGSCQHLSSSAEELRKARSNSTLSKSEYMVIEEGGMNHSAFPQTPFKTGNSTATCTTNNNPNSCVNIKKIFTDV
T1 sequence (P16390 whole entry): as above

| SMILES | BK [5] | BK [2] | BNa [4] | other results |
| --- | --- | --- | --- | --- |
| Cn1c(=O)c2c(c3cc([N+](=O)[O-])ccc31)OC(C)(C)CC2 |  | 14% |  | BK [1]: 7%; BNa [3]: 0% |
| CC1(C)CCc2c(O)nc3ccc([N+](=O)[O-])cc3c2O1 |  | 23% | 8% |  |
| COc1ccc2c(c1)c1oc(C(C)C)c(S(=O)(=O)[O-])c1c(=O)n2C.[Na+] |  |  |  | BK [6]: 0%; BNa [3]: 0% |
| CC1(C)Oc2nc3ccc(Br)cc3c(O)c2CC1Br (configuration not stated) |  | 32% | 1% | BK [7]: 35% |
| CC1(C)CCc2c(nc3ccccc3c2O)O1 | 7% | 6% | -18% |  |
| CCCCC/N=c1\ccn(Cc2ccccc2)c2ccccc12 [CP-339818] |  |  |  | IC50 [9]: 0.23 µM |
| Cn1c2c(c(=O)c3cc(O)ccc31)CC(O)C(C)(C)O2 (configuration not stated) |  | 0% |  | BNa [10]: 3% |
| COc1ccc2c(c1)c1c(c(=O)n2C)CC(O)C(C)(C)O1 (configuration not stated) | 4% | 21% | 2% |  |
| Cn1c2c(c(=O)c3cc(O)ccc31)CC(C(C)(C)O)O2 (configuration not stated) |  | 7% |  | BNa [10]: 13% |
| COc1ccc(CCCN2CCC(COC(c3ccccc3)c3ccccc3)CC2)cc1 |  |  |  | IC50 [9]: 0.28 µM |
| COc1ccc2c(c1)c(=O)c1c(n2C)OC(C)(C)CC1 | 10% | 7% | 0% |  |
| Cn1c2c(c(=O)c3ccccc31)CC(O)C(C)(C)O2 (configuration not stated) |  | 0% | 0% |  |
| COc1ccc2c(c1)c1c(c(=O)n2C)C=CC(C)(C)O1 |  | 64% | 12% | BK [6]: 44%; BNa [3]: 1%; IC50 [8]: 31 µM; IC50 [9]: 10 µM; BK [13]: 88%; BK [14]: 93% |
| Cn1c(=O)c2c(c3ccccc31)OC(C)(C)CC2 | 48% | 65% | 7% |  |
| Cn1c(=O)c2c(c3ccccc31)OC(C)(C)C(O)C2 (configuration not stated) |  | 15% | 4% | BK [1]: 4% |
| COc1ccc2c(c1)c1c(c(=O)n2C)CC(C(C)(C)O)O1 (configuration not stated) |  | 0% |  | BK [1]: 0%; BNa [3]: 0% |
| COc1c2ccccc2nc2occc12 [DICTAMNINE] | 23% | 31% | 0% |  |
| Cn1c(=O)c2c(c3cc([N+](=O)[O-])ccc31)OC(C(C)(C)O)C2 (configuration not stated) |  | 4% | 0% |  |
| COc1ccc2c3c(c(=O)n(C)c2c1OC)C=CC(C)(C)O3 |  | 55% | 12% | BK [14]: 41% |
| CC1(C)Oc2nc3ccccc3c(O)c2CC1SS(=O)(=O)O (configuration not stated) |  |  |  | BK [15]: 0%; BNa [10]: 6% |
| COc1ccc2c(c1)c(=O)c1c(n2C)OC(C(C)(C)O)C1 (configuration not stated) |  | 0% |  | BK [1]: 1%; BNa [3]: 0% |
| Cn1c(=O)c2c(c3ccccc31)OC(C(C)(C)O)C2 (configuration not stated) |  | 4% |  | BK [1]: 3%; BNa [3]: 0% |
| CC(C)(O)C1Cc2c(O)nc3ccccc3c2O1 (configuration not stated) |  | 7% | 0% |  |
| COc1ccc2c(c1)c(=O)c1c(n2C)OC(C)(C)C(O)C1 (configuration not stated) |  | 6% | 3% |  |
| CC1(C)Oc2nc3ccccc3c(O)c2CC1O (configuration not stated) |  | 0% |  | BNa [10]: 0% |

Continued, in another order:

| BK [5] | SMILES | BK [2] | BNa [4] | other results |
| --- | --- | --- | --- | --- |
| 15% | CC1(C)CCc2c(O)nc3ccccc3c2O1 | 37% | 3% |  |
| 44% | COc1ccc2c(c1)c(=O)c1cc(C(C)C)oc1n2C | 33% | 1% |  |
| 1% | Cn1c2c(c(=O)c3ccccc31)CC(C(C)(C)O)O2 (configuration not stated) | 0% | 0% |  |
| 51% | COc1cc2nc3occc3c(OC)c2cc1OC [KOKUSAGININE] | 22% | 0% | IC50 [8]: 200 µM; IC50 [9]: 49 µM |
| 83% | COc1ccc2c(c1)c1c(c(=O)n2C)CCC(C)(C)O1 | 39% and 52% |  | BK [1]: 57%; BNa [11]: 4%; BNa [3]: 3%; IC50 [8]: 42 µM; IC50 [12]: 18 µM |
| 70% | CC(C)c1cc2c(=O)n(C)c3ccccc3c2o1 | 42% | 11% | BK [1]: 44%; BK [6]: 25%; BNa [3]: 0% |
| 13% | COc1ccc2c(OC)c3ccoc3nc2c1OC [SKIMMIANINE] | 20% | 6% |  |
| 98% | COc1ccc2c(c1)c1oc(C(C)C)cc1c(=O)n2C | 57% | 11% | BK [1]: 98%; BK [6]: 32%; BNa [3]: 5%; IC50 [8]: 38 µM; IC50 [9]: 5 µM |
| 23% | CC(C)c1cc2c(=O)c3ccccc3n(C)c2o1 | 15% | 0% |  |
